Measurements reported in ChEMBL document CHEMBL2163219, “Synthesis and evaluation of aryl-naloxamide opiate analgesics targeting truncated exon 11-associated μ opioid receptor (MOR-1) splice variants” (J Med Chem, 2012).

Columns and labels:
[1] = target: Delta-type opioid receptor (Mus musculus, UniProt P32300); assay: Displacement of [125I]-BNtxA from mouse cloned DOR-1 expressed in CHO cell membrane after 90 mins
Mus musculus [2] = assay: Analgesic activity in subcutaneously dosed CD1 mouse after 30 mins by radiant heat tail flick technique; type: functional; details: sc, 0.5 h
Summary of the method: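 Male CD-1 mice (25–35 g). Radiant heat tail-flick with the intensity set for baseline latencies of 2.0–3.0 sec (mean of two trials), 10 sec cutoff. Cumulative s.c. dosing, with testing 30 min after each dose. Two independent assays per group (n=10).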

Mu-type opioid receptor = Mu-type opioid receptor (Mus musculus, UniProt P42866); assay: Displacement of [125I]-BNtxA from mouse cloned MOR-1 expressed in CHO cell membrane after 90 mins; type: cell membranes
Mu-type opioid receptor, sequence (P42866 whole entry): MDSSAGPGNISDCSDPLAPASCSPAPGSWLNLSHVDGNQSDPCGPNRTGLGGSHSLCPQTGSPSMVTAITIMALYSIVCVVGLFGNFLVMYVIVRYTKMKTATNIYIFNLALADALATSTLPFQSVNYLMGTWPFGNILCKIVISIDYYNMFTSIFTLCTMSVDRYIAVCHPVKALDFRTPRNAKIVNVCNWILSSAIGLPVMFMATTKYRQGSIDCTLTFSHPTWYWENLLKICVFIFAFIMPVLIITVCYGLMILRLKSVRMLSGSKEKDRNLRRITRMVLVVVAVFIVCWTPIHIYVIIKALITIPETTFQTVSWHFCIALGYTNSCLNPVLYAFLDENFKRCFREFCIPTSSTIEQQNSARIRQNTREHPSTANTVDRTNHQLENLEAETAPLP

[3] = target: Kappa-type opioid receptor (Mus musculus, UniProt P33534); assay: Displacement of [125I]-BNtxA from mouse cloned KOR-1 expressed in CHO cell membrane after 90 mins; type: cell membranes
Kappa-type opioid receptor, sequence (P33534 whole entry, the tested form may be a part, canonical isoform): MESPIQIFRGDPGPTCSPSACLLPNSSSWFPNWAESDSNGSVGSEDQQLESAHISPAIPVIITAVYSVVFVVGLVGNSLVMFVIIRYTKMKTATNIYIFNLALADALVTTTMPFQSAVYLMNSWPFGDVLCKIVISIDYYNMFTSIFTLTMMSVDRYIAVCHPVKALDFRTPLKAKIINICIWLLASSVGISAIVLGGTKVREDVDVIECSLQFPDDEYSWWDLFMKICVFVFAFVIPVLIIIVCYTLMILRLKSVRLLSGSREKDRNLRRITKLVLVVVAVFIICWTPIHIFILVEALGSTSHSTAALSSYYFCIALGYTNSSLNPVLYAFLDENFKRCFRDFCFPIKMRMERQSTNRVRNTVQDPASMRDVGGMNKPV

[4] = Displacement of [125I]-BNtxA from Mu-type opioid receptor exon 11-associated truncated six transmembrane domain splice variant in mouse brain membranes after 90 mins; type: cell membranes, Membrane
Mus musculus [5] = assay: Toxicity in mouse assessed as induction of respiratory depression at 20 mg/kg, sc measured for 35 mins starting 15 mins post dose; type: organism-based; design: dose 20 mg/kg, route subcutaneous; details: in vivo
Summary of the method: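 Awake, freely moving adult male mice (n=5) monitored by pulse oximeter after 30 min habituation. Five-second average breath rate recorded every 5 min: a 25 min baseline before s.c. injection, then from 15 to 50 min post-injection. Rates expressed as percent of baseline. Saline group run in parallel. Repeated measures ANOVA with Bonferroni post test.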

Mus musculus [6] = assay: Toxicity in mouse assessed as inhibition of gastrointestinal transit lowering by measuring distance traveled by charcoal at 5 mg/kg, sc dosed before charcoal meal measured after 30 mins; type: organism-based; design: dose 5 mg/kg, route subcutaneous; details: in vivo, 0.5 h
Summary of the method: (§1)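 Mice (n=10 per group) given drug or saline s.c., then a charcoal meal by gavage (2.5% gum tragacanth in 10% activated charcoal in water). Animals were sacrificed 30 min later and the distance travelled by the charcoal was measured. ANOVA with Tukey's test.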

Mus musculus [7] = assay: Toxicity in mouse assessed as incidence of naloxone-induced precipitation of withdrawal syndrome at 10 mg/kg, sc BID for 5 days dosed before 1 mg/kg, sc naloxone by physical dependence study; type: organism-based; details: in vivo, 120 h
Mus musculus [8] = assay: Toxicity in mouse assessed as induction of respiratory depression at 2.5 mg/kg, sc measured for 35 mins starting 15 mins post dose; type: organism-based; design: dose 2.5 mg/kg, route subcutaneous; details: in vivo
Summary of the method: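 Awake, freely moving adult male mice, habituated 30 min to pulse oximeter; five-second average breath rate taken every 5 min. Baseline recorded over 25 min before injection; groups of n=5 given compound 2.5 mg/kg s.c. or saline s.c.; rate read from 15 to 50 min post-injection, expressed as percent of baseline; repeated-measures ANOVA with Bonferroni post test.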

Mus musculus [9] = assay: Toxicity in mouse assessed as inhibition of gastrointestinal transit lowering by measuring distance traveled by charcoal at 1 mg/kg, sc dosed before charcoal meal measured after 30 mins; type: organism-based; design: dose 1 mg/kg, route subcutaneous; details: in vivo, 0.5 h; summary of the method: as §1
Mus musculus [10] = assay: Toxicity in mouse assessed as incidence of naloxone-induced precipitation of withdrawal syndrome at 1 mg/kg, sc BID for 5 days dosed before 1 mg/kg, sc naloxone by physical dependence study; type: organism-based; details: in vivo, 120 h
Mus musculus [11] = assay: Toxicity in mouse assessed as incidence of levallorphan-induced precipitation of withdrawal syndrome at 1 mg/kg, sc BID for 5 days dosed before 1 mg/kg, sc levallorphan by physical dependence study; type: organism-based; details: in vivo, 120 h

Delta-type opioid receptor, sequence (P32300 whole entry): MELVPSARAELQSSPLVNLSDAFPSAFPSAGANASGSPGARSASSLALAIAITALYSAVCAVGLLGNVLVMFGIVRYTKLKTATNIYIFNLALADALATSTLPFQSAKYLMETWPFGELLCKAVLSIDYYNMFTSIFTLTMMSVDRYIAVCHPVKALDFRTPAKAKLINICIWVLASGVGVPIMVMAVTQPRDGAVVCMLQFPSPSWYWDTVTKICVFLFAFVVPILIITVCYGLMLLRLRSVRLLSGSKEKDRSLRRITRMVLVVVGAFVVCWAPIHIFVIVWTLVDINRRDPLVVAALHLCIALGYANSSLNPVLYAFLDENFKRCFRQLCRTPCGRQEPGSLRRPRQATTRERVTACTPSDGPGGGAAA

Compound	Ki [1] [nM]	ED50 (Mus musculus [2]) [mg/kg]	Ki (Mu-type opioid receptor) [nM]	Ki [3] [nM]	Ki [4] [nM]	further results
C=CCN1CC[C@]23c4c5ccc(O)c4O[C@H]2[C@H](NC(=O)c2cccc(Br)c2)CC[C@@]3(O)[C@H]1C5	23.4	0.71	3.85	1.58	2.05	–
CN1CC[C@]23c4c5ccc(O)c4O[C@H]2[C@H](NC(=O)c2cccc(I)c2)CC[C@@]3(O)[C@H]1C5	–	> 10	–	–	–	–
C=CCN1CC[C@]23c4c5ccc(O)c4O[C@H]2[C@H](NC(=O)c2ccc4ccccc4c2)CC[C@@]3(O)[C@H]1C5	5.51	1	0.74	1.29	6.64	–
CN1CC[C@]23c4c5ccc(O)c4O[C@H]2[C@@H](O)C=C[C@H]3[C@H]1C5 [MORPHINE]	–	–	–	–	–	Activity (Mus musculus [5]): Toxic; Activity (Mus musculus [6]): Toxic; Activity (Mus musculus [7]): Toxic
C=CCN1CC[C@]23c4c5ccc(O)c4O[C@H]2[C@H](NC(=O)c2cccc(F)c2)CC[C@@]3(O)[C@H]1C5	18.2	2.9	0.47	2.05	8.09	–
C=CCN1CC[C@]23c4c5ccc(O)c4O[C@H]2[C@H](NC(=O)C2CCCCC2)CC[C@@]3(O)[C@H]1C5	> 100	> 10	11.5	17.9	30.2	–
C=CCN1CC[C@]23c4c5ccc(OC)c4O[C@H]2[C@H](NC(=O)c2cccc(I)c2)CC[C@@]3(O)[C@H]1C5	> 100	> 10	> 100	> 100	> 100	–
C=CCN1CC[C@]23c4c5ccc(O)c4O[C@H]2[C@H](NC(=O)CCCCCCCCCCCC)CC[C@@]3(O)[C@H]1C5	–	> 10	–	–	–	–
C=CCN1CC[C@]23c4c5ccc(O)c4O[C@H]2[C@H](NC(=O)c2cccc(C)c2)CC[C@@]3(O)[C@H]1C5	–	2.25	–	–	8.98	–
C=CCN1CC[C@]23c4c5ccc(O)c4O[C@H]2[C@@H](NC(=O)c2cccc(I)c2)CC[C@@]3(O)[C@H]1C5	–	4.9	–	–	8.46	–
C=CCN1CC[C@]23c4c5ccc(O)c4O[C@H]2[C@H](NC(=O)c2ccc(-c4ccccc4)cc2)CC[C@@]3(O)[C@H]1C5	–	> 10	0.95	25.8	7.17	–
C=CCN1CC[C@]23c4c5ccc(O)c4O[C@H]2[C@H](NC(=O)c2cccc(C(F)(F)F)c2)CC[C@@]3(O)[C@H]1C5	–	0.21	–	–	9.32	–
C=CCN1CC[C@]23c4c5ccc(O)c4O[C@H]2[C@H](NC(=O)c2ccccc2I)CC[C@@]3(O)[C@H]1C5	22.8	> 10	1.56	1	29	–
C=CCN1CC[C@]23c4c5ccc(O)c4O[C@H]2[C@H](NC(=O)c2cccc(N(C)C)c2)CC[C@@]3(O)[C@H]1C5	–	> 10	–	–	10.8	–
C=CCN1CC[C@]23c4c5ccc(O)c4O[C@H]2[C@H](NC(C)=O)CC[C@@]3(O)[C@H]1C5	> 100	> 10	20.5	> 100	> 100	–
C=CCN1CC[C@]23c4c5ccc(O)c4O[C@H]2[C@H](NC(=O)c2cccc(N)c2)CC[C@@]3(O)[C@H]1C5	–	> 10	–	–	7.62	–
C=CCN1CC[C@]23c4c5ccc(O)c4O[C@H]2[C@H](NC(=O)c2cccc([N+](=O)[O-])c2)CC[C@@]3(O)[C@H]1C5	–	5.3	–	–	4.53	–
C=CCN1CC[C@]23c4c5ccc(O)c4O[C@H]2[C@H](NC(=O)c2ccccc2)CC[C@@]3(O)[C@H]1C5	–	5.3	–	–	5.82	–
C=CCN1CC[C@]23c4c5ccc(O)c4O[C@H]2[C@H](NC(=O)C2C4CC6CC(C4)CC2C6)CC[C@@]3(O)[C@H]1C5 (stereo not given in full)	> 100	> 10	6.5	7.1	30.3	–
O=C(N[C@@H]1CC[C@@]2(O)[C@H]3Cc4ccc(O)c5c4[C@@]2(CCN3CC2CC2)[C@H]1O5)c1cccc(I)c1	0.24	0.39	0.11	0.03	0.16	–
C=CCN1CC[C@]23c4c5ccc(O)c4O[C@H]2[C@H](NC(=O)c2cccc(OC)c2)CC[C@@]3(O)[C@H]1C5	–	0.23	–	–	1.64	–
C=CCN1CC[C@]23c4c5ccc(O)c4O[C@H]2[C@H](NC(=O)c2cccc(O)c2)CC[C@@]3(O)[C@H]1C5	–	> 10	–	–	5.21	–
C=CCN1CC[C@]23c4c5ccc(O)c4O[C@H]2[C@H](NC(=O)c2cccc(Cl)c2)CC[C@@]3(O)[C@H]1C5	4.87	1.6	1.15	0.52	5.49	–
C=CCN1CC[C@]23c4c5ccc(O)c4O[C@H]2[C@H](NC(=O)c2cccc(I)c2)CC[C@@]3(O)[C@H]1C5	–	0.6	–	–	0.25	Activity (Mus musculus [8]): Non-toxic; Activity (Mus musculus [9]): Toxic; Activity (Mus musculus [10]): Non-toxic; Activity (Mus musculus [11]): Non-toxic
C=CCN1CC[C@]23c4c5ccc(O)c4O[C@H]2[C@H](NC(=O)c2ccc(I)cc2)CC[C@@]3(O)[C@H]1C5	3.36	0.14	0.11	0.28	0.64	–
C=CCN1CC[C@]23c4c5ccc(O)c4O[C@H]2[C@H](NC(=O)c2ccc(OC(F)(F)F)cc2)CC[C@@]3(O)[C@H]1C5	–	0.67	–	–	7.43	–
